Source: ChEMBL document CHEMBL3286281, “Amino derivatives of glycyrrhetinic acid as potential inhibitors of cholinesterases” (Bioorg Med Chem, 2014)

Experiments:
[1] = Solubility of the compound; format: physicochemical
Papain (Carica papaya) [2] = biological target: T1, Papain (Carica papaya) (UniProt P00784); experiment: Inhibition of Carica papaya papain at 50 uM
T1 sequence (whole entry): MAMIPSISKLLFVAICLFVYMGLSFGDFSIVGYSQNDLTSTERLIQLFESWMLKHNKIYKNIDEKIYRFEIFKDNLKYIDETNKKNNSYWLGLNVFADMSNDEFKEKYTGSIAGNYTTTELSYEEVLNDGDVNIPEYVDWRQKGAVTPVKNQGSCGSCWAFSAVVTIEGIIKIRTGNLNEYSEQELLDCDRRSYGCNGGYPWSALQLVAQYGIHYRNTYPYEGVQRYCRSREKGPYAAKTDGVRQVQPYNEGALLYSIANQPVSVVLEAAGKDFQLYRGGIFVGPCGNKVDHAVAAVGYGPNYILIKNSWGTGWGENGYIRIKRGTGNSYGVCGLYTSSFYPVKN
Outline: (§1)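 Carica papaya papain in 50 mM Tris-HCl pH 6.2 preincubated with compound for 20 min at 37 °C. Reaction started with 4-nitrophenyl acetate. Absorbance at 415 nm read each minute for 10 min at 37 °C, in duplicate. Relative inhibition calculated as the ratio of slopes, compound versus blank, over the linear range.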

Acetylcholinesterase = Acetylcholinesterase (Electrophorus electricus, UniProt O42275); experiment: Inhibition of Electrophorus electricus AChE using acetylthiocholine iodide as substrate after 20 mins measured for 1 min interval for 30 mins by Ellman's method
Acetylcholinesterase, sequence (O42275 whole entry): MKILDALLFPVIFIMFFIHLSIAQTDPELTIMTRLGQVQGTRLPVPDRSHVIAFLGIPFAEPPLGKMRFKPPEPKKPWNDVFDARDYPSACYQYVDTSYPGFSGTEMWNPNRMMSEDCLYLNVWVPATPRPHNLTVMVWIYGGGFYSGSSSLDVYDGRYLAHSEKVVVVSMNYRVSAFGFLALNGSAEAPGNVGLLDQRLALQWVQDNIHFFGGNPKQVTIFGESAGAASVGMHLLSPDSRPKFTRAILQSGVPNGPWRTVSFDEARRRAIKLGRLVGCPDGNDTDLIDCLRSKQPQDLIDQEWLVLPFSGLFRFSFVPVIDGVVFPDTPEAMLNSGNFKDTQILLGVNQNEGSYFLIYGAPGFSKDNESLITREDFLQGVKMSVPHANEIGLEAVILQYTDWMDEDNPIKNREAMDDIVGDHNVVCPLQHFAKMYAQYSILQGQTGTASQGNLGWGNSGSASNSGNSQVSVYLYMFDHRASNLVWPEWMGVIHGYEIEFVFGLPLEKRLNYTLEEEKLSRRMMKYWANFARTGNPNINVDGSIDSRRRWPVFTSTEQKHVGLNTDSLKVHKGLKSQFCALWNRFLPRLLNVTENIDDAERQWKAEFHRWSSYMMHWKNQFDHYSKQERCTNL

Cholinesterase = Cholinesterase (Equus caballus, UniProt P81908); experiment: Inhibition of equine serum BChE using butyrylthiocholine iodide as substrate after 20 mins measured for 1 min interval for 30 mins by Ellman's method
Cholinesterase, sequence (P81908 whole entry): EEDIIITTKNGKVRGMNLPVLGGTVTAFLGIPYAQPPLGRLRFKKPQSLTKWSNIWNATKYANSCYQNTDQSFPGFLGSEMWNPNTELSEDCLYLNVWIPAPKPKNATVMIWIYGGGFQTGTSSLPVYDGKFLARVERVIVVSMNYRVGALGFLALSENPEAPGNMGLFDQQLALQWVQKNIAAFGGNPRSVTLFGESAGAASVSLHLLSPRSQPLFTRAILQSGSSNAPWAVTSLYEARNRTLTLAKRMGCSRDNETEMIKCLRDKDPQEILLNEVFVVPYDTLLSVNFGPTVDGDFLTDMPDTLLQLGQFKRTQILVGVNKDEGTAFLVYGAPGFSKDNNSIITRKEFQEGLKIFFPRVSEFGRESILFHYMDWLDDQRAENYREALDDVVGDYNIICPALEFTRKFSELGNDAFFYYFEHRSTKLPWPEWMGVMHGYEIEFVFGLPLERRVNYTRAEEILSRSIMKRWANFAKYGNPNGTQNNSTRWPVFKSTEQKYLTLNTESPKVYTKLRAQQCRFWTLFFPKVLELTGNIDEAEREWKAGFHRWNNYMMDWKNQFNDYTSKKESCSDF

[3] = Selectivity ratio of Ki for Electrophorus electricus AChE to Ki for equine serum BChE
Outline: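 Ki from Ellman kinetics at pH 8.0 and 30 °C after 20 min enzyme–inhibitor–DTNB preincubation. Inhibitor at several concentrations plus a water blank; ATChI or BTChI at 0.9375, 0.625, 0.325 and 0.1875 mM. A415 read every 1 min for 30 min, in triplicate. Ki from Lineweaver-Burk, Dixon and Cornish-Bowden plots; F = Ki(AChE)/Ki(BChE).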

[4] = biological target: Carbonic anhydrase 2 (Bos taurus) (UniProt P00921); experiment: Inhibition of bovine erythrocytes carbonic anhydrase 2 at 50 uM
Carbonic anhydrase 2 (Bos taurus), sequence (P00921 2-260 limits assumed): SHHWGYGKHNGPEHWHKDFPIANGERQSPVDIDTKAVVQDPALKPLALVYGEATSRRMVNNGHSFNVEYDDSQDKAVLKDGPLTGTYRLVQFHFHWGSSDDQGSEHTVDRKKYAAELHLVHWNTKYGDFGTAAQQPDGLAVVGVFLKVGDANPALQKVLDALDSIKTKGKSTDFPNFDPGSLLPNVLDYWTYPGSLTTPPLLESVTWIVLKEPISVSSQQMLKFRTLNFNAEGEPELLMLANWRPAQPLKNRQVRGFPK
Outline: (§2)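 Enzyme (bovine erythrocyte carbonic anhydrase II or Candida antarctica lipase) in 50 mM Tris-HCl pH 8.0 preincubated with compound for 20 min at 37 °C. Reaction started with 4-nitrophenyl acetate substrate. Absorbance at 415 nm followed each minute for 10 min at 37 °C, in duplicate. Relative inhibition taken as the slope ratio, compound over blank, over the linear range.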

Candida antarctica [5] = experiment: Inhibition of Candida antarctica lipase at 50 uM; outline: as §2
[6] = biological target: Acetylcholinesterase (Electrophorus electricus) (UniProt O42275); experiment: Inhibition of Electrophorus electricus AChE using acetylthiocholine iodide as substrate at 50 uM after 20 mins measured for 1 min interval for 30 mins by Ellman's method
Acetylcholinesterase (Electrophorus electricus), sequence (O42275 24-633 limits assumed): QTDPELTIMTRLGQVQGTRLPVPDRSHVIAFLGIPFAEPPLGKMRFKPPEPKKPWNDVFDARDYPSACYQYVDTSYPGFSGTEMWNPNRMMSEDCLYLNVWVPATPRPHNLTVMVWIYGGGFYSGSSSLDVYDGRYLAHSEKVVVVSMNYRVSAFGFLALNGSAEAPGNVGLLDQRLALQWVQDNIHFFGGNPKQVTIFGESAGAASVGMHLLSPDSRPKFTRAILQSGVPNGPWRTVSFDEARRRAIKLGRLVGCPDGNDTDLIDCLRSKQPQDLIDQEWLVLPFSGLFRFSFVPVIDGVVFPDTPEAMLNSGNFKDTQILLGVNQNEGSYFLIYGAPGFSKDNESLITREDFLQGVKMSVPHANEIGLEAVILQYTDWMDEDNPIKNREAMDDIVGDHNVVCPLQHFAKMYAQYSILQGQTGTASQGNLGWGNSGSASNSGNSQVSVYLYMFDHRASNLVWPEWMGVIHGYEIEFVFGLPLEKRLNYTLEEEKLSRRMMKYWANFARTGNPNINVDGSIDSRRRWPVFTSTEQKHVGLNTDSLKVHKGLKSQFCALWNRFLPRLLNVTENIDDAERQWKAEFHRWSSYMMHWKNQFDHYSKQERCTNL
Outline: (§3)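 Ellman assay in 50 mM Tris-HCl pH 8.0. Enzyme was preincubated with DTNB (3 mM stock) and compound at 30 °C for 20 min. Reaction started with ATChI for AChE or BTChI for BChE. Absorbance at 415 nm was read at 30 °C every 1 min for 30 min. Triplicates.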

[7] = biological target: Cholinesterase (Equus caballus) (UniProt P81908); experiment: Inhibition of equine serum BChE using butyrylthiocholine iodide as substrate at 50 uM after 20 mins measured for 1 min interval for 30 mins by Ellman's method; outline: as §3
Cholinesterase (Equus caballus), sequence (P81908 whole entry): as the sequence (P81908 whole entry) above

[8] = Cytotoxicity against mouse NIH/3T3 cells after 96 hrs by sulforhodamine-B assay; format: cell-based; conditions: NIH3T3, 96 h
Outline: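 NIH 3T3 murine embryonic fibroblasts grown as monolayers in RPMI 1640 with 10% heat-inactivated FBS and penicillin/streptomycin, 37 °C, 5% CO2. Cells seeded, then exposed after 24 h to serial dilutions (0-30 μM) for 96 h, DMSO or DMF ≤0.5%. Fixed with 10% TCA at 4 °C, stained with 0.4% SRB, dye solubilized in 10 mM Tris base, absorbance read at 570 nm. Survival relative to untreated controls gave IC50. Triplicate.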

Papain (Carica papaya) [9] = biological target: T1, Papain (Carica papaya); experiment: Inhibition of Carica papaya papain at 10 uM; outline: as §1
[10] = biological target: Carbonic anhydrase 2 (Bos taurus) (UniProt P00921); experiment: Inhibition of bovine erythrocytes carbonic anhydrase 2 at 10 uM; outline: as §2
Candida antarctica [11] = experiment: Inhibition of Candida antarctica lipase at 10 uM; outline: as §2
[12] = biological target: Acetylcholinesterase (Electrophorus electricus) (UniProt O42275); experiment: Inhibition of Electrophorus electricus AChE using acetylthiocholine iodide as substrate at 10 uM after 20 mins measured for 1 min interval for 30 mins by Ellman's method; outline: as §3
[13] = biological target: Cholinesterase (Equus caballus) (UniProt P81908); experiment: Inhibition of equine serum BChE using butyrylthiocholine iodide as substrate at 10 uM after 20 mins measured for 1 min interval for 30 mins by Ellman's method; outline: as §3

Row | Compound | solubility [1] | Ki (Acetylcholinesterase) [µM] | Ki (Cholinesterase) [µM] | Ratio Ki [3] | other results
1 | COC(=O)[C@@]1(C)CC[C@]2(C)CC[C@]3(C)C(=CC(=O)[C@@H]4[C@@]5(C)CC[C@H](OC(=O)[C@@H](N)CCCN)C(C)(C)[C@@H]5CC[C@]43C)[C@@H]2C1 | Insoluble |  |  |  | 
2 | COC(=O)[C@@]1(C)CC[C@]2(C)CC[C@]3(C)C(=CC(=O)[C@@H]4[C@@]5(C)CC[C@H](OC(=O)[C@@H](N)CCC(=O)OCc6ccccc6)C(C)(C)[C@@H]5CC[C@]43C)[C@@H]2C1 |  | 16.1 | > 100 | < 0.16 | inhibition (Papain (Carica papaya) [2]): 0%; inhibition [4]: 15%; inhibition (Candida antarctica [5]): 51%; inhibition [6]: 58%; inhibition [7]: 16%; IC50 [8]: > 30 µM
3 | CC[C@H](C)[C@H](N)C(=O)O[C@H]1CC[C@]2(C)[C@H]3C(=O)C=C4[C@@H]5C[C@@](C)(C(=O)OC)CC[C@]5(C)CC[C@@]4(C)[C@]3(C)CC[C@H]2C1(C)C | Insoluble |  |  |  | 
4 | COC(=O)[C@@]1(C)CC[C@]2(C)CC[C@]3(C)C(=CC(=O)[C@@H]4[C@@]5(C)CC[C@H](OC(=O)[C@@H](N)C(C)C)C(C)(C)[C@@H]5CC[C@]43C)[C@@H]2C1 | Insoluble |  |  |  | 
5 | COC(=O)C[C@H](N)C(=O)O[C@H]1CC[C@]2(C)[C@H]3C(=O)C=C4[C@@H]5C[C@@](C)(C(=O)OC)CC[C@]5(C)CC[C@@]4(C)[C@]3(C)CC[C@H]2C1(C)C | Insoluble |  |  |  | 
6 | CC1(C)[C@@H](O)CC[C@]2(C)[C@H]3C(=O)C=C4[C@@H]5C[C@@](C)(C(=O)NCCCN)CC[C@]5(C)CC[C@@]4(C)[C@]3(C)CC[C@@H]12 |  | > 100 | 5.43 | > 18.4 | inhibition (Papain (Carica papaya) [2]): 0%; inhibition [4]: 0%; inhibition (Candida antarctica [5]): 51%; inhibition [6]: 35%; inhibition [7]: 79%; IC50 [8]: > 30 µM
7 | COC(=O)[C@@]1(C)CC[C@]2(C)CC[C@]3(C)C(=CC(=O)[C@@H]4[C@@]5(C)CC[C@H](OC(=O)[C@@H](N)CCN)C(C)(C)[C@@H]5CC[C@]43C)[C@@H]2C1 |  | 18.7 | > 100 | < 0.19 | inhibition (Papain (Carica papaya) [2]): 0%; inhibition [4]: 0%; inhibition (Candida antarctica [5]): 38%; inhibition [6]: 68%; inhibition [7]: 16%; IC50 [8]: 3.05 µM
8 | CC1(C)[C@@H](O)CC[C@]2(C)[C@H]3C(=O)C=C4[C@@H]5C[C@@](C)(C(=O)On6nnc7ccccc76)CC[C@]5(C)CC[C@@]4(C)[C@]3(C)CC[C@@H]12 |  | > 20 | 9.81 | > 2.04 | inhibition (Papain (Carica papaya) [9]): 0%; inhibition [10]: 27%; inhibition (Candida antarctica [11]): 32%; inhibition [12]: 49%; inhibition [13]: 68%; IC50 [8]: > 30 µM
9 | CCOC(=O)[C@@]1(C)CC[C@]2(C)CC[C@]3(C)C(=CC(=O)[C@@H]4[C@@]5(C)CC[C@H](OC(=O)[C@@H](N)Cc6ccccc6)C(C)(C)[C@@H]5CC[C@]43C)[C@@H]2C1 |  | 13.7 | > 100 | < 0.14 | 
10 | CC1(C)[C@@H](O)CC[C@]2(C)[C@H]3C(=O)C=C4[C@@H]5C[C@@](C)(C(=O)OC/C=C/CBr)CC[C@]5(C)CC[C@@]4(C)[C@]3(C)CC[C@@H]12 |  | 29.6 | > 40 | < 0.74 | 
11 | C=CCCOC(=O)[C@@]1(C)CC[C@]2(C)CC[C@]3(C)C(=CC(=O)[C@@H]4[C@@]5(C)CC[C@H](O)C(C)(C)[C@@H]5CC[C@]43C)[C@@H]2C1 |  | 14.9 | > 100 | < 0.15 | 
12 | CC1(C)[C@@H](O)CC[C@]2(C)[C@H]3C(=O)C=C4[C@@H]5C[C@@](C)(C(=O)OCCCCCCBr)CC[C@]5(C)CC[C@@]4(C)[C@]3(C)CC[C@@H]12 |  | 13 | > 100 | < 0.13 | inhibition (Papain (Carica papaya) [2]): 0%; inhibition [4]: 0%; inhibition (Candida antarctica [5]): 45%; inhibition [6]: 43%; inhibition [7]: 30%; IC50 [8]: > 30 µM
13 | COC(=O)[C@@]1(C)CC[C@]2(C)CC[C@]3(C)C(=CC(=O)[C@@H]4[C@@]5(C)CC[C@H](OC(=O)[C@@H](N)CC(=O)OCc6ccccc6)C(C)(C)[C@@H]5CC[C@]43C)[C@@H]2C1 |  | 28.1 | > 100 | < 0.28 | 
14 | COC(=O)[C@@]1(C)CC[C@]2(C)CC[C@]3(C)C(=CC(=O)[C@@H]4[C@@]5(C)CC[C@H](OC(=O)[C@@H](C)N)C(C)(C)[C@@H]5CC[C@]43C)[C@@H]2C1 |  | 17.7 | > 100 | < 0.18 | 
15 | CC1(C)[C@@H](O)CC[C@]2(C)[C@H]3C(=O)C=C4[C@@H]5C[C@@](C)(C(=O)OCCBr)CC[C@]5(C)CC[C@@]4(C)[C@]3(C)CC[C@@H]12 |  | 23.8 | > 100 | < 0.24 | 
16 | COC(=O)[C@@]1(C)CC[C@]2(C)CC[C@]3(C)C(=CC(=O)[C@@H]4[C@@]5(C)CC[C@H](OC(=O)CN)C(C)(C)[C@@H]5CC[C@]43C)[C@@H]2C1 |  | 19.8 | > 100 | < 0.2 | 
17 | CCOC(=O)[C@@]1(C)CC[C@]2(C)CC[C@]3(C)C(=CC(=O)[C@@H]4[C@@]5(C)CC[C@H](OC(=O)[C@H](N)Cc6c[nH]c7ccccc67)C(C)(C)[C@@H]5CC[C@]43C)[C@@H]2C1 |  | 11.7 | > 100 | < 0.12 | 
18 | COC(=O)[C@@]1(C)CC[C@]2(C)CC[C@]3(C)C(=CC(=O)[C@@H]4[C@@]5(C)CC[C@H](OC(=O)[C@@H](N)CC(C)C)C(C)(C)[C@@H]5CC[C@]43C)[C@@H]2C1 | Insoluble |  |  |  | 
19 | COC(=O)CC[C@H](N)C(=O)O[C@H]1CC[C@]2(C)[C@H]3C(=O)C=C4[C@@H]5C[C@@](C)(C(=O)OC)CC[C@]5(C)CC[C@@]4(C)[C@]3(C)CC[C@H]2C1(C)C | Insoluble |  |  |  | 
20 | COC(=O)[C@@]1(C)CC[C@]2(C)CC[C@]3(C)C(=CC(=O)[C@@H]4[C@@]5(C)CC[C@H](OC(=O)[C@@H](N)CCCCN)C(C)(C)[C@@H]5CC[C@]43C)[C@@H]2C1 |  | 20 | > 100 | < 0.2 | 
21 | COC(=O)[C@@]1(C)CC[C@]2(C)CC[C@]3(C)C(=CC(=O)[C@@H]4[C@@]5(C)CC[C@H](OC(=O)[C@@H](N)Cc6ccccc6)C(C)(C)[C@@H]5CC[C@]43C)[C@@H]2C1 |  | 20.7 | > 100 | < 0.21 | 
22 | COC(=O)[C@@]1(C)CC[C@]2(C)CC[C@]3(C)C(=CC(=O)[C@@H]4[C@@]5(C)CC[C@H](OC(=O)[C@H](C)N)C(C)(C)[C@@H]5CC[C@]43C)[C@@H]2C1 | Insoluble |  |  |  | 
